Among the data in BindingDB's records for doi:10.1021/jm020269o (The Pennsylvania State University, 2003) are IC50 values, retold here.

In experiment [1] the target is T1, Bifunctional epoxide hydrolase 2 (Homo sapiens, UniProt P34913).
T1 sequence (P34913 whole entry): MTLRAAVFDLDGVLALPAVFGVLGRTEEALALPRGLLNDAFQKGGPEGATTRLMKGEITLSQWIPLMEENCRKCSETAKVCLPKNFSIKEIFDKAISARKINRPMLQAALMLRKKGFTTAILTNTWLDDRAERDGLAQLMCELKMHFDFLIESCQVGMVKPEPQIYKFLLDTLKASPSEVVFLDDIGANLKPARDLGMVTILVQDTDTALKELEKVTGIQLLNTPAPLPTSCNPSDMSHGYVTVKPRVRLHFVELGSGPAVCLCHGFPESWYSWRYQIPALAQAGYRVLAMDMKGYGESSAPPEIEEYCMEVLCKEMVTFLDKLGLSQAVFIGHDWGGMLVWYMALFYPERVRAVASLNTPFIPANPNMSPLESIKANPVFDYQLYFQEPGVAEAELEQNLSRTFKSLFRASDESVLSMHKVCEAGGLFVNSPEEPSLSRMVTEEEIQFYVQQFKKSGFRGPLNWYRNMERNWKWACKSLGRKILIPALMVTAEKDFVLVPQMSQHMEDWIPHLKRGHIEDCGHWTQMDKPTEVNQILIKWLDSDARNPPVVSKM
Description: Inhibitory activity against human soluble epoxide hydrolase. The method, boiled down:
(§1)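 Recombinant sEH (human HsEH or mouse MsEH) was expressed in baculovirus, affinity-purified to at least 97% purity, and had no detectable esterase or glutathione transferase activity. Enzyme (HsEH 0.20 µM, MsEH 0.10 µM) was preincubated with inhibitor for 5 min at 30 °C in pH 7.4 sodium phosphate buffer. Racemic 4-nitrophenyl-trans-2,3-epoxy-3-phenylpropyl carbonate (40 µM) was then added. 4-Nitrophenolate was read at 405 nm over 1 min. Assays were run in triplicate, with inhibitor up to 500 µM. IC50 came from regression of at least five points.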

Experiment [2] concerns the target T2, Bifunctional epoxide hydrolase 2 (Mus musculus, UniProt P34914).
T2 sequence (P34914 whole entry): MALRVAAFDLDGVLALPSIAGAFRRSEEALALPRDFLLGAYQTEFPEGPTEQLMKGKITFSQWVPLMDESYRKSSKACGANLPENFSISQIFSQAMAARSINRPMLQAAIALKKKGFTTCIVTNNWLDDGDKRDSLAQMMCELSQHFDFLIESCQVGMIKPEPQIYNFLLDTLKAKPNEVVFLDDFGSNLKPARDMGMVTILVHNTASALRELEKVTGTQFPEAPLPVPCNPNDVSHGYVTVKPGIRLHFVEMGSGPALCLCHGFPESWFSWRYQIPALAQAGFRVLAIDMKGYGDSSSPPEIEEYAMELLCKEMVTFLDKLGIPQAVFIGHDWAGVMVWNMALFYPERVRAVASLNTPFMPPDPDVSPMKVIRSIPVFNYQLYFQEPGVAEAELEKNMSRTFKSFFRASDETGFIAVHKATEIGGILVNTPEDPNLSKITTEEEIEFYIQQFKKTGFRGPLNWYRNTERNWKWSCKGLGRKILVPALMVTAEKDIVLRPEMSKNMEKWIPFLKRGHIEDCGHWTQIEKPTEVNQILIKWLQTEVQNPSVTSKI
Nature of the experiment: Inhibitory activity against murine soluble epoxide hydrolase. In outline:
as §1

Each structure is given as a SMILES string.

A word on the IC50: it is the concentration at which inhibition is half-maximal. A high value points to weaker potency. The compound `O=C(Nc1ccc(Cl)c(Cl)c1)Nc1ccc(Cl)c(Cl)c1` [US8815951, 299] returned an IC50 in experiment [1] of 0.257 µM. For `CCCCCCCCCCCCNC(=O)NC1CCCC1` [1-Cyclopentyl-3-dodecyl-urea], the IC50 in experiment [2] came out at 0.1 µM; in experiment [1] it was 0.549 µM. For `CCCCCCCCCCCCNC(=O)NCC(C)(C)C(C)(C)C` [1-Dodecyl-3-(2,2,3,3-tetramethyl-butyl)-urea] the same measures were 0.129 µM and 229 µM. In experiment [2], `CCCCCCNC(=O)NC` [1-Hexyl-3-methyl-urea] returned an IC50 of 224 µM.

On to `CN(C(=O)NC1CCCCC1)c1ccccc1` [3-Cyclohexyl-1-methyl-1-phenyl-urea], for which the IC50 in experiment [2] came out at 195 µM; in experiment [1] it was 129 µM. As to `CC(C)(C)OC(=O)CNC(=O)NC1CCCCC1` [(3-Cyclohexyl-ureido)-acetic acid tert-butyl ester], the IC50 in experiment [2] stood at 4.37 µM; in experiment [1], 19 µM.
